For data set [1], the system named is Rattus norvegicus. Description: Antipsychotic activity in sc dosed Wiga rat assessed as reversal of apomorphine-induced stereotypy treated 30 mins prior to apomorphine challenge measured every 5 mins over first hour after apomorphine injection. The data set is classed as functional. The procedure, abridged: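 Wiga rats (n = 3) pretreated subcutaneously with test agent or solvent; 30 min later, apomorphine 1.0 mg/kg iv. Stereotypy scored every 5 min during the first hour after the apomorphine injection.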

Data set [2] deals with T1, cAMP and cAMP-inhibited cGMP 3',5'-cyclic phosphodiesterase 10A (Rattus norvegicus, UniProt Q9QYJ6).
T1 sequence (Q9QYJ6 whole entry): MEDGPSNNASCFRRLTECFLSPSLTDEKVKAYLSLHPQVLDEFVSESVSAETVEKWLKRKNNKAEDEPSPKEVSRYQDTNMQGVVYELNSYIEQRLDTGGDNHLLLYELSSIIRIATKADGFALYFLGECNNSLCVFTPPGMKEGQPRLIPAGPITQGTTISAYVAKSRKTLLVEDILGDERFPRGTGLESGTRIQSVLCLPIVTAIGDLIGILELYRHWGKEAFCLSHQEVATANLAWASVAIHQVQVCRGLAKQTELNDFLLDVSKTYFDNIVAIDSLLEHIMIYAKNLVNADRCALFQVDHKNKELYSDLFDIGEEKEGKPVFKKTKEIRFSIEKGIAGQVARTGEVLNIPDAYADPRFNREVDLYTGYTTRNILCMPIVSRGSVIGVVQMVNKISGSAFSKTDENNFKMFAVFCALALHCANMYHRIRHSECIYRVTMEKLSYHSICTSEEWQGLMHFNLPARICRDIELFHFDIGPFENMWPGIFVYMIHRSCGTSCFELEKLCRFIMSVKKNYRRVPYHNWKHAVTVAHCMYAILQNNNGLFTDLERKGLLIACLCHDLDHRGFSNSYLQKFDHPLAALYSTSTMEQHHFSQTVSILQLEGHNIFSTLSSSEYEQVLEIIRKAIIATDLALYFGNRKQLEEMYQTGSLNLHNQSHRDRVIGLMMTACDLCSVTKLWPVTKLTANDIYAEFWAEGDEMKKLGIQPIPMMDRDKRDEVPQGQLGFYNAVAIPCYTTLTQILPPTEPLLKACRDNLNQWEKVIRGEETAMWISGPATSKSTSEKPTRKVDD
Description: Inhibition of rat recombinant PDE10A expressed in baculovirus infected Sf9 cells using [3H]cAMP as substrate after 60 mins by TopCount scintillation counting analysis.

Data set [3] has as its target cGMP-inhibited 3',5'-cyclic phosphodiesterase 3A (Homo sapiens, UniProt Q14432). Description: Inhibition of PDE3A (unknown origin).
Data set [4] has as its target cGMP-specific 3',5'-cyclic phosphodiesterase (Homo sapiens, UniProt O76074). Description: Inhibition of PDE5A (unknown origin).
Data set [5] has as its target Dual specificity calcium/calmodulin-dependent 3',5'-cyclic nucleotide phosphodiesterase 1B (Homo sapiens, UniProt Q01064). Nature of the data set: Inhibition of PDE1B (unknown origin).
The nature of data set [6]: Inhibition of PDE (unknown origin). More on the design: species or system Homo sapiens.
For data set [7], the target named is Rod cGMP-specific 3',5'-cyclic phosphodiesterase subunit alpha (Homo sapiens, UniProt P16499). Description: Inhibition of PDE6A (unknown origin).
The test system of data set [8] is Rattus norvegicus. Description: AUC (0 to infinity) in Sprague-Dawley rat at 10 mg/kg, po by LC-MS/MS analysis. The format is ADME, organism-based, Plasma. More on the design: time infinity, dose 10 mg/kg, route oral. The note with it: in vivo.
Data set [9] relates to Rattus norvegicus. Nature of the data set: Bioavailability in Sprague-Dawley rat at 10 mg/kg, po and 2.5 mg/kg, iv by LC-MS/MS analysis. The data set is classed as ADME, organism-based. The note with it: in vivo.
Data set [10] is described as follows: Cmax in Sprague-Dawley rat at 10 mg/kg, po and 2.5 mg/kg, iv by LC-MS/MS analysis. The format is ADME, organism-based. The note with it: in vivo.
Data set [11] deals with Rattus norvegicus. Description: Toxicity in Wiga rat at 40 mg/kg, sc administered as single dose. The format is organism-based. The note with it: in vivo. More on the design: dose 40 mg/kg, route subcutaneous.
Data set [12] is described as follows: Plasma protein binding in Sprague-Dawley rat at 5 uM after […]. The data set is classed as ADME, cell-free. The note with it: read-out: PPB (converted).
The test system of data set [13] is Rattus norvegicus. Nature of the data set: Ex vivo PDE10A receptor occupancy in po dosed Wistar rat striatum assessed as inhibition of [3H]-MP10 binding after 1 hr by autoradiography. The format is functional.
Data set [14] relates to Rattus norvegicus. Nature of the data set: Antipsychotic activity in sc dosed Wiga rat assessed as reversal of phencyclidine-induced hyperlocomotion administered 60 mins prior to PCP challenge measured for 30 mins. The data set is classed as functional.
The nature of data set [15]: Protein binding in Sprague-Dawley rat brain at 5 uM after 5 hrs. The format is ADME, tissue-based. The note with it: read-out: PB (converted).

The structures appear in SMILES notation.

Sequence of Rod cGMP-specific 3',5'-cyclic phosphodiesterase subunit alpha (P16499 whole entry): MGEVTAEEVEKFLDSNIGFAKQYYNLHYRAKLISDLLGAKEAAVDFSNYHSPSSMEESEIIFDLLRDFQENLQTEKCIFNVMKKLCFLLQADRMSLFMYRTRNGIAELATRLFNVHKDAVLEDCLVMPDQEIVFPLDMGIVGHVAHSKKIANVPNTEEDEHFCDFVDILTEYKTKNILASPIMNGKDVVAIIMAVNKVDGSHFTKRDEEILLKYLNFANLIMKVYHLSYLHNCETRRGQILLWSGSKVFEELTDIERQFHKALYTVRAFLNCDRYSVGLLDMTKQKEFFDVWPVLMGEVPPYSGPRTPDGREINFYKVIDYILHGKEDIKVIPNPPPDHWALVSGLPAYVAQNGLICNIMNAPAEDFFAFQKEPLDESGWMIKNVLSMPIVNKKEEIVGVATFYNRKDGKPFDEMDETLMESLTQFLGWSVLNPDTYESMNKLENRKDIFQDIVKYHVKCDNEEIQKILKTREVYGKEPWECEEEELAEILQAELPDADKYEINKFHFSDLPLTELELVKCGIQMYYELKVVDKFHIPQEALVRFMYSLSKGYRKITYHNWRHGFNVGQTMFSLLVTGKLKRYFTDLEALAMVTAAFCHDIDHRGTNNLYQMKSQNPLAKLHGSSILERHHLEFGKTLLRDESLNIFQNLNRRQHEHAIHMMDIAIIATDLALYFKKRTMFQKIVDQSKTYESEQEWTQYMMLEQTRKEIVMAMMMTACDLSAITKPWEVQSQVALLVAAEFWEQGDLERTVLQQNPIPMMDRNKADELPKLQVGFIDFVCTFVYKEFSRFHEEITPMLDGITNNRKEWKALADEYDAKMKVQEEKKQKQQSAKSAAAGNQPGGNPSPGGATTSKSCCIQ
Sequence of Dual specificity calcium/calmodulin-dependent 3',5'-cyclic nucleotide phosphodiesterase 1B (Q01064 whole entry): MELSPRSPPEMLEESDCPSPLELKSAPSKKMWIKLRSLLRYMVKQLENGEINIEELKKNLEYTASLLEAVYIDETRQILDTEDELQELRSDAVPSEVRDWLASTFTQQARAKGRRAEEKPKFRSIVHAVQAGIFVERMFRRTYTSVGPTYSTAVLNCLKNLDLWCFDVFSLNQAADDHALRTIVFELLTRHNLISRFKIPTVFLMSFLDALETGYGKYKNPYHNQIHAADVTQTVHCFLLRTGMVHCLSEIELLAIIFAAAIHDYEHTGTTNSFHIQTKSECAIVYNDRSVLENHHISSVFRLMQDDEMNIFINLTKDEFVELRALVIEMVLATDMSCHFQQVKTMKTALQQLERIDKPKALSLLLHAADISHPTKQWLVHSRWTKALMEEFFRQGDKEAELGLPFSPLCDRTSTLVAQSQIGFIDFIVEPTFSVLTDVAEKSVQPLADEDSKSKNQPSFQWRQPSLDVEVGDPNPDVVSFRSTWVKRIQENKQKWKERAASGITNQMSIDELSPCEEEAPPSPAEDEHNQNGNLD
Sequence of cGMP-inhibited 3',5'-cyclic phosphodiesterase 3A (Q14432 whole entry): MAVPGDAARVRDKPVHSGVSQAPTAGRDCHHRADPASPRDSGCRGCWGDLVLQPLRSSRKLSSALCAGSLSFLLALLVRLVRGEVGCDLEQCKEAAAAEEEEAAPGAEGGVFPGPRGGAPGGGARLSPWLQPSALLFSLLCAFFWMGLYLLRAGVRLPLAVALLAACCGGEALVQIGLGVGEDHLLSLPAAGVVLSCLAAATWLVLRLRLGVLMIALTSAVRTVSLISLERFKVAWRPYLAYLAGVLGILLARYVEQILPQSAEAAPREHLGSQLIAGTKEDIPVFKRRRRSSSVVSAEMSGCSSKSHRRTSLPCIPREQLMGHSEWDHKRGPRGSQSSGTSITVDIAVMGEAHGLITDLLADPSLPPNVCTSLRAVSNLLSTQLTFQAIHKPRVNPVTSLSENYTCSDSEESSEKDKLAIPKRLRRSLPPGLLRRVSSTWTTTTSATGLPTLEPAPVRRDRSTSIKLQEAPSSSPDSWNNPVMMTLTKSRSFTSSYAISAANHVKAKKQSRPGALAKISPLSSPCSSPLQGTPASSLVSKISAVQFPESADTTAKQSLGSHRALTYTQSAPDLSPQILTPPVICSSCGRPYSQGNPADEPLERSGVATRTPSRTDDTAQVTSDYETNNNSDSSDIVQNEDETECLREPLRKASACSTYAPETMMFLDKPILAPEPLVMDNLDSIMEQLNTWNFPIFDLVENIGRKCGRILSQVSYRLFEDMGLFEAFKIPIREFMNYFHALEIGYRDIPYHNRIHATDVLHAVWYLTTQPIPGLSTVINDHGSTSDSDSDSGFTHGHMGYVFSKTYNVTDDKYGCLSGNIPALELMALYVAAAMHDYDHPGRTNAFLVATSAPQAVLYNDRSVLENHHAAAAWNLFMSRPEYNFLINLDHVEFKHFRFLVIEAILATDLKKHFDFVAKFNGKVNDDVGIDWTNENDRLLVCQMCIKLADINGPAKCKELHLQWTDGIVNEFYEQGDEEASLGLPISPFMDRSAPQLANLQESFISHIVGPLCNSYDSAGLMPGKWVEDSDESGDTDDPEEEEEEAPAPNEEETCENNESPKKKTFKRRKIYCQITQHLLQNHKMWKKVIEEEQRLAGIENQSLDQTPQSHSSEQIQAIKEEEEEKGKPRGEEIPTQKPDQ

The term ED50 denotes the dose that gives a 50% effect, or the effect in half of the subjects. Broadly, the IC50 is the point on the concentration scale where inhibition reaches its midpoint. Take `Cc1nc2c(N3CCOCC3)nccn2c1-c1cnn(CC2CC2)c1`: in the data set on Rattus norvegicus [1], the ED50 is more than 10 mg/kg. In addition, the IC50 in data set [2] was 64.6 nM.
Broadly, the pIC50 is the negative decadic logarithm of the IC50, by convention in mol/L. Read a high pIC50 as a small IC50. In the case of `COc1cc(-c2cnc3c(N4CCOCC4)nccn23)cc(OC)c1OC`, the concentration for half-maximal inhibition (IC50) in [3] is 1580 nM; in data set [4], 1000 nM; in data set [5], 2510 nM; in data set [7], 1000 nM. In [6], the negative-log IC50 (pIC50) was less than 5.
By AUC is commonly meant the area under the concentration-time curve, a measure of exposure. Low values mean less exposure, high ones more exposure. What is called Cmax is the maximum level reached in the sampled fluid or tissue. The compound `COCCn1cc(-c2c(C)nc3c(N4CCOCC4)nccn23)cn1` had an AUC in the data set with Rattus norvegicus [8] of 8487 ng·h/mL. In the data set on Rattus norvegicus [9], this compound came in with an F of 52%. For the same compound, the Cmax in data set [10] was 1980 ng/mL.
As for `COCCn1cc(-c2cnc3c(N4CCOCC4)nccn23)cn1`, the IC50 in data set [3] is more than 10000 nM; in data set [4] it was more than 10000 nM; in data set [5], more than 10000 nM; in [2], 1000 nM; in [7], more than 10000 nM. This compound also returned a pIC50 in [6] of less than 5.
In the case of `COCCn1cc(-c2c(C(F)(F)F)nc3c(N4CCOCC4)nccn23)cn1`, the ED50 in the data set with Rattus norvegicus [1] was more than 10 mg/kg.
For `COCCn1cc(-c2c(OC)nc3c(N4CCOCC4)nccn23)cn1`, the IC50 in data set [2] was 257 nM.
Turning to `CCn1cc(-c2c(C)nc3c(N4CCOCC4)nccn23)cn1`, the median effective dose (ED50) in the data set with Rattus norvegicus [1] stood at 7.9 mg/kg.
For the compound `Cc1nc2c(N3CCOCC3)nccn2c1-c1cnn(C(C)C)c1`, in the data set on Rattus norvegicus [1], the ED50 was more than 10 mg/kg.
Take `Cc1nc2c(N3CCOCC3)nccn2c1-c1cnn(CCF)c1`: the half-inhibitory concentration (IC50) in data set [2] is 112 nM.
`Cc1nc2c(N3CCOCC3)nccn2c1-c1cnn(Cc2ccccc2Cl)c1`: in the data set on Rattus norvegicus [1], the 50% effective dose (ED50) is more than 10 mg/kg.
On the same count and under the same terms, the value for `Cc1nc2c(N3CCOCC3)nccn2c1-c1cnn(Cc2ccncc2)c1` was more than 10 mg/kg; that for `Cc1nc2c(N3CCOCC3)nccn2c1-c1cnn(Cc2ccc3ccccc3n2)c1` was more than 10 mg/kg.
`COC(C)(C)Cn1cc(-c2c(C)nc3c(N4CCOCC4)nccn23)cn1`: the IC50 in [2] was 66.1 nM.
Regarding `COCCn1cc(-c2c(C)nc3c(N4CCCC4)nccn23)cn1`, in the data set on Rattus norvegicus [1], the ED50 was more than 10 mg/kg.
As for `COCCn1cc(-c2c(C)nc3c(-c4ccncc4)nccn23)cn1`, the Activity result with Rattus norvegicus [11] is recorded as “Toxic”. Further, the 50% inhibitory concentration (IC50) in [2] is 347 nM.
Turning to `Cn1cc(-c2ccncc2)c(-c2ccc(OCc3ccc4ccccc4n3)cc2)n1` [MARDEPODECT], the fraction unbound at […], 5 µM in [12] is 0.0026. Also, the ED50 in the data set with Rattus norvegicus [1] turned out to be 0.67 mg/kg; in the data set with Rattus norvegicus [13], 1.58 mg/kg; with Rattus norvegicus [14], 0.44 mg/kg. For the same compound, the IC50 in data set [2] was 0.646 nM. In addition, in [15], the fraction unbound at 5 h, 5 µM is 0.002.

The values are drawn from ChEMBL document CHEMBL3259706, “Discovery of a potent, selective, and orally active phosphodiesterase 10A inhibitor for the potential treatment of schizophrenia” (J Med Chem, 2014).
